Pemphigus Ab inh = inhibitors of pemphigus antibody binding to human desmoglein-3; binding (percent of control), % at 10 µM; hit rate 0.48% among 310,000; DSG3-coupled beads, scFv-anti-DSG3-GFP binding, flow cytometry; stronger effect = lower value; P32926;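 active = binding more than 3 SD below its plate's average and above zero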
LMPTP inh = LMPTP (human) inhibition | P24666 | recombinant LMPTP-A, OMFP fluorogenic substrate, fluorescence intensity | inhibition, % at 20 µM | hit rate 0.22% among 360,000 | AID 651560;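 active = compounds that cut the enzyme signal by at least half of the control window in the single-dose screen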;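 note: plate controls were DMSO wells with enzyme plus substrate for no effect and substrate without enzyme for full effect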
Target sequence (P24666 whole entry, looked up): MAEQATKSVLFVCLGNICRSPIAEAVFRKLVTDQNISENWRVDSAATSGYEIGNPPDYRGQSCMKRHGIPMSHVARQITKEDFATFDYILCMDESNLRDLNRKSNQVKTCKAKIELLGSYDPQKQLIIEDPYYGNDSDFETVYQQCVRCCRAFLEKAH
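Assay system: LMPTP-A, protein tyrosine phosphatase of low molecular weight / Medium: pH 6.0 Bis-Tris buffer with DTT and Triton X-100 / Schedule: 50 min enzyme reaction at room temperature, protected from light / Measured by: endpoint fluorescence intensity from OMFP dephosphorylation / Read-out basis: % inhibition relative to no-enzyme and uninhibited control wells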
Scp-1 inhibitor = Scp-1 (human) phosphatase inhibition | inhibition, % at 20 µM | hit rate 0.88% among 340,000 | Recombinant Scp1, phosphopeptide, malachite green phosphate absorbance;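 active = inhibition above about 50% at 20 µM, limit read from the data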;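 note: plate controls were DMSO wells with enzyme for no effect and wells lacking enzyme for full effect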
Target sequence (Q9GZU7 76-261 limits assumed): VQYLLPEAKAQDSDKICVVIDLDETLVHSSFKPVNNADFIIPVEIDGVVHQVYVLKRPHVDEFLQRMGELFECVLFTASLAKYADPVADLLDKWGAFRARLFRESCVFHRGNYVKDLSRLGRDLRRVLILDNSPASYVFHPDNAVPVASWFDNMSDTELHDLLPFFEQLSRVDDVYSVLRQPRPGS
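Test system: SCP-1 catalytic domain; Buffer or medium: Acidic Tris acetate buffer with magnesium and detergent; Also added: Phosphorylated 17-residue peptide substrate; Compound: single 20 µM dose, 1% DMSO; Schedule: enzyme reaction 45 min at room temperature, colour 5 min, stabilisation 30 min; Signal: Phosphate-binding colour reagent, absorbance read at 630 nm.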
SUMO1 PPI mod = modulators of human SUMO1-mediated protein-protein interactions | hit rate 0.33% among 360,000 | P63165 | SUMO1 binding to a labelled peptide, TR-FRET, 1 h | inhibition, % at 20 µM | AID 602429; in the data active = inhibition above about 37%
Target sequence (P63165 whole entry, looked up): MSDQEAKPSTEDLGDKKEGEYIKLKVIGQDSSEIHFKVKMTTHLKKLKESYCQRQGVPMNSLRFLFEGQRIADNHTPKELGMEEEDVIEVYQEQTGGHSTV
STEP inh = inhibitors of human striatal-enriched phosphatase STEP | hit rate 0.25% among 360,000 | recombinant STEP, OMFP fluorogenic substrate, fluorescence | P54829 | inhibition, % at 20 µM;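 active = inhibition at 20 µM, scaled per plate between control wells, above about 37%, limit read from the data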;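 note: 0% = DMSO with enzyme and substrate and 100% = substrate only without enzyme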
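Material: STEP (striatal-enriched tyrosine phosphatase) enzyme, cell-free | Medium: 50 mM Bis-Tris pH 6.0 with 2.5 mM DTT and 0.005% Tween 20 | Read-out: Percent inhibition scaled to no-enzyme and uninhibited-enzyme controls, plate-pattern corrected | Signal: Fluorescence read at 480 nm ex / 540 nm em | Times: 20 min reaction, room temperature, in the dark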
Scp1 confirm = Scp-1 (human) inhibition, single-dose confirmed | shares compounds with Scp-1 inhibitor | recombinant SCP-1 catalytic domain, phosphate release, malachite green absorbance | inhibition, % at 20 µM | hit rate 61% among 2,500;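 note: plate controls were DMSO with enzyme for no effect and buffer wells lacking enzyme for full effect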
Scp-1 MG ctr = interferes with malachite green readout, flagging false Scp-1 hits; 2,500 tested, under 10 active; shares compounds with Scp-1 inhibitor; Colorimetric interference counterscreen, malachite green absorbance 630 nm; AID 540313; apparent inhibition (interference), % at 20 µM;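 note: compounds added after enzyme reaction finished so only phosphate colour detection is probed; plate controls were DMSO wells with completed Scp-1 reaction for no effect and substrate wells lacking enzyme for full effect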
Scp1 DSF = Scp-1 (human) binding by thermal shift | shares compounds with Scp-1 inhibitor | Recombinant SCP1, Sypro Orange thermal shift Tm | thermal shift relative to vanadate control, % at 40 µM | hit rate 25% among 1,500 | AID 540329;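 active = substances whose mean melting-temperature shift, as a percentage of the reference inhibitor's shift, reaches about 5.3%, limit read from the data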;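 note: 0% = Tm of DMSO wells and 100% = Tm with sodium orthovanadate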
An asterisk follows results filed as active; · = no result given. Sampled rows, rich in hits. Any-hit rate of the full collection: about 1.7%.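 Rule for the calls, unless noted: active = inhibition of at least 30% at 20 µM; inactive = the rest.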

SMILES	Pemphigus Ab inh	LMPTP inh	Scp-1 inhibitor	SUMO1 PPI mod	STEP inh	Scp1 confirm	Scp-1 MG ctr	Scp1 DSF
Cc1ccsc1/C=N/NC(=O)c1c[nH]c2ccccc12	·	1	69*	-8	0	-14	-15	·
CCOC(=O)Cc1csc(SCC(=O)Nc2sc3c(c2C(N)=O)CCC3)n1	·	17	83*	31	8	68*	-15	6.6*
Cc1ccc(S(=O)(=O)OCC(=O)Nc2ccc(C(=O)O)c(O)c2)cc1	84	0	64*	2	6	48*	-13	7.6*
CCn1c(SCC(=O)Nc2oc(C)c3c(C)n[nH]c(=O)c23)nc2sc(C)c(C)c2c1=O	102	-15	66*	-6	1	-19	-13	·
Cc1ccc2nc(-c3ccc(N4C(=NC(=O)CCC(=O)O)SC5CS(=O)(=O)CC54)cc3)sc2c1 (stereo not given)	101	2	51*	9	0	55*	-13	-4
Cc1ccc(C)c(N2CCN(CCCNC(=O)Cn3cccc3C(=O)c3ccccc3)CC2)c1	106	-1	-5	-2	0	·	·	·
O=C(Nc1nccs1)c1ccc2nccnc2c1	·	0	52*	18	2	63*	1	-2
Cc1cccc(-c2nc(NCCCN(C)C)c3ccccc3n2)c1	108	35	-6	-33	-4	·	·	·
CC(=O)N(c1ccccc1)c1c(F)c(F)c(F)c(F)c1F	100	-1	61*	-1	-2	-8	-13	·
CC(C)NC(=O)Nc1ccc2c(c1)C(=O)N([C@H](C)CO)C[C@H](C)[C@@H](CN(C)C(=O)Nc1ccc3c(c1)OCO3)O2	102	-1	62*	1	0	-7	-17	·
COc1cc(NC(C)=O)c2ncccc2c1NC(C)=O	105	0	-11	1	-1	·	·	·
CC(=O)Nc1cc(NC(C)=O)cc(C(=O)N2CCCC3CCCCC32)c1 (stereo not given)	98	12	61*	17	38	54*	-1	5.7*
C[C@]12c3[nH]c4ccc(Cl)cc4c3CCN1C(=O)[C@@H](CC(=O)NCc1cccc(C(F)(F)F)c1)C[C@@H]2C(=O)N1CCCCC1	99	6	-4	2	-2	·	·	·
N#CCSc1ncnc2sc3c(c12)CCC3	·	34	68*	19	1	0	-23	·
Cc1cc(C)c2c(=O)[nH]c(SCC(=O)NCCc3ccccc3)nc2n1	104	-2	67*	3	0	-12	-12	·
N#C/C(=C\c1c(N2CCOCC2)nc2ccccn2c1=O)S(=O)(=O)c1ccccc1	92	0	54*	-11	3	-3	-6	·
CCOC(=O)C1=C(N)Oc2c(c(=O)[nH]c3ccccc23)C1c1ccccc1 (stereo not given)	·	-2	-8	3	1	·	·	·
Cn1ccsc1=NC(=O)c1ccc(Cl)c([N+](=O)[O-])c1	95	48	54*	5	27	11	-19	·
CCNc1nc(NCC)n2c(SCC(=O)Nc3cccc(Cl)c3)nnc2n1	100	0	54*	13	2	50*	-14	-12
COc1cc(-c2nnc(COC(=O)c3ccc(C)o3)o2)cc(OC)c1OC	·	6	59*	8	13	47*	1	-3
O=C(O)c1cc(-c2ccco2)nc2ccccc12	100	-1	59*	8	-1	43*	-18	-3
CN(C)/C=C/C=C1C(=O)CCCC1=O	107	0	58*	-6	2	49*	-6	-9
C[n+]1ccccc1/C=C/c1ccc(C#N)cc1	104	-4	99*	-8	-2	89*	-11	-1
CC(=O)Nc1ccc(-c2nnc(SCC(=O)n3c4c(c5ccccc53)CCCC4)n2C)cc1	103	0	84*	0	4	8	3	·
Cc1cc(OCCCC(=O)Nc2cccc(-n3cnnn3)c2)ccc1Cl	110	3	-14	-1	1	·	·	·
SMILES	Pemphigus Ab inh	LMPTP inh	Scp-1 inhibitor	SUMO1 PPI mod	STEP inh	Scp1 confirm	Scp-1 MG ctr	Scp1 DSF
O=C1[C@H]2[C@@H]3CCN1CCC[C@@H]2C=C[C@@H]3c1ccc(Br)cc1	·	0	·	4	·	·	·	·
COc1ccc(CNC(=O)C2CCCN(S(=O)(=O)N3CCC(C)CC3)C2)c(OC)c1 (stereo not given)	106	1	69*	-4	-1	-14	-15	·
Cc1ccc(CCNS(=O)(=O)c2c(C)nc3sccn3c2=O)cc1	112	0	2	-5	4	·	·	·
CC1=CC(C)(C)[N+](C)(C)c2ccccc21	94	-1	72*	4	-2	2	-9	·
Cc1nn(CC(=O)N(C)Cc2ccccc2)c(=O)c2cccn12	108	-1	-4	-6	1	·	·	·
CC(C)C(=O)NC(c1ccco1)c1ccc2cccnc2c1O (stereo not given)	99	1	-15	-7	-3	·	·	·
CO[C@@]1(NC(=O)Cc2cccs2)C(=O)N2C(C(=O)O)=C(COC(N)=O)CS[C@@H]21	·	-1	52*	8	5	41*	-10	2
Cn1c(CN2CCCC2)nc2cc(NC(=O)COc3ccc([N+](=O)[O-])cc3)ccc21	·	9	-5	-13	3	·	·	·
Cc1c(Br)c([N+](=O)[O-])nn1CC(=O)NCc1ccccc1	102	-1	-11	-24	9	·	·	·
Cc1ccc(C(=O)O)cc1NC(=O)c1ccc2c(c1)C(=O)N(c1ccc([N+](=O)[O-])cc1)C2=O	112	7	67*	-20	15	62*	-4	4
CCc1nc2ccc(C(=O)Nc3ccc(NC(C)=O)cc3)cc2nc1CC	88	-2	-2	-4	1	·	·	·
CCCN(CCC)C(=O)C(CCC(=O)O)NC(=O)c1ccccc1 (stereo not given)	104	-1	-3	4	-2	·	·	·

From PubChem
